For orientation: IC50 means the midpoint of a concentration-inhibition curve. Low values mean greater potency in that assay, high ones weaker potency in that assay. Usually inhibition in vivo stands for the share of the control response that was lost under treatment. Lower therefore signals a weak effect. As a reminder, the Inhibition is the percentage by which the read-out fell short of the control. Read a high Inhibition as strong suppression.

Structures are written as SMILES.

Assay [1] concerns the target T1, Polyunsaturated fatty acid 5-lipoxygenase (Rattus norvegicus, UniProt P12527).
T1 sequence (P12527 whole entry): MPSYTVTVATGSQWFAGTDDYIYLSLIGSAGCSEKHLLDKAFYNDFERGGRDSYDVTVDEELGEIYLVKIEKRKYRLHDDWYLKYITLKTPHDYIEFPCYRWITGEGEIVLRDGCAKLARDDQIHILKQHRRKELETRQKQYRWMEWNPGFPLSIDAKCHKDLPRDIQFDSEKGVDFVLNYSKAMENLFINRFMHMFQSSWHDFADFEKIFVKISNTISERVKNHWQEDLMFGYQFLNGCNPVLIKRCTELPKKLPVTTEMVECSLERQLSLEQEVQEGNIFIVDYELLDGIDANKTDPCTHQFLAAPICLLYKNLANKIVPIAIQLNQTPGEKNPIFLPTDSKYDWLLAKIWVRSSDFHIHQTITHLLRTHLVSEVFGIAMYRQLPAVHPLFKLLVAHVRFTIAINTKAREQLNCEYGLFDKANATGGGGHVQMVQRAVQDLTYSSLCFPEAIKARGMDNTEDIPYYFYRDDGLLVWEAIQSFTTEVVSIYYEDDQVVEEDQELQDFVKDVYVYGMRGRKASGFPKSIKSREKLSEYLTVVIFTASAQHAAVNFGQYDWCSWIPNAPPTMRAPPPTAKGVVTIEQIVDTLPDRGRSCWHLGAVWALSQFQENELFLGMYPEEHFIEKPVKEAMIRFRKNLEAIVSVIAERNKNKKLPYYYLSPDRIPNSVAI
The assay is described as follows: In vitro inhibition of 5-lipoxygenase from RBL-1 cells. Format: cell-based. In a few lines: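 Enzyme source is the 20000g supernatant of RBL-1 cells, assayed for 5-lipoxygenase inhibition. IC50 is reported in µM with a range in parentheses.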

Assay [2] is described as follows: In vivo inhibition of biosynthesis of leukotriene in rat peritoneal anaphylaxis model at 200 umol/kg. Format: functional. A digest of the protocol: (§1)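 Rats receive a single oral dose of 200 µmol/kg, and in vivo activity is measured 1 h after dosing in the peritoneal anaphylaxis model. The result is given as % inhibition of leukotriene biosynthesis or flagged as not significant.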

A short description of assay [3]: In vivo inhibition of biosynthesis of leukotriene in rat peritoneal anaphylaxis model at 200 mg/Kg. Format: functional.
Assay [4] in a line: In vivo inhibition of biosynthesis of leukotriene in rat peritoneal anaphylaxis model. Format: functional. A digest of the protocol:
(§2)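 Test compounds are given orally to rats in the peritoneal anaphylaxis model, and leukotriene biosynthesis is measured in vivo. ED50 is expressed in µmol/kg, with the range in parentheses and the mg/kg equivalent.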

Assay [5] is described as follows: In vivo Inhibition of biosynthesis of leukotriene in rat peritoneal anaphylaxis model. Format: functional. A digest of the protocol:
as §2

The next assay relates to Rattus norvegicus. The assay can be described thus: Plasma concentration 1 hr after oral administration of a dose of 200 uM/kg. Format: functional, organism-based. A digest of the protocol: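 Rats are dosed orally at 200 µmol/kg, and plasma drug concentration is measured 1 h later. Values are the average ± range of two determinations, and the stated detection limit is 2.0 µM.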

The nature of assay [6]: In vivo inhibition of biosynthesis of leukotriene in rat peritoneal anaphylaxis model at 200 uM/Kg. Format: functional. A digest of the protocol:
as §1

A short description of assay [7]: In vivo inhibition of biosynthesis of leukotriene in rat peritoneal anaphylaxis model; non significant at 200 umol/kg. Format: functional. In a few lines: as §1
Assay [8] in a line: In vivo inhibition of biosynthesis of leukotriene in rat peritoneal anaphylaxis model at 200 uMKg. Format: functional. A digest of the protocol:
as §1

The mark [9] stands for this setting: Rattus norvegicus, read-out: ED50.

Regarding `CC(=O)N(O)C(c1ccc(OCc2ccccc2)cc1)C(C)C` (stereo not given), the half-maximal inhibitory concentration (IC50) in [1] was 780 nM. Moreover, in [2], the inhibition in vivo at 200 µmol/kg is less than 40%.

In [1], `CCCCOc1ccc(C(C)N(O)C(=O)c2ccccc2)cc1` (stereo not given) had an IC50 of 1300 nM. In assay [2], this compound gave an inhibition in vivo at 200 µmol/kg of less than 40%.

As for `CC(=O)N(O)C(C)c1ccccc1OCc1ccccc1` (stereo not given), in assay [1], the IC50 came out at 760 nM. For the same compound, the inhibition in vivo at 200 mg/kg in assay [3] was less than 40%.

For `CC(=O)N(O)C(C)c1ccc(OCCc2ccccc2)cc1` (stereo not given), the ED50 in assay [4] (setting [9]) is 49 µmol/kg; in assay [5] (setting [9]), 15 mg/kg. In assay [1], this compound had an IC50 of 410 nM.

For the compound `CC(=O)N(O)C(C)c1ccc(SCc2ccccc2)cc1` (stereo not given), the IC50 in assay [1] is 190 nM.

For the compound `CC(=O)N(O)C(C)c1cccc(OCc2ccccc2)c1` (stereo not given), the ED50 in assay [4] (setting [9]) worked out at 68 µmol/kg; in assay [5] (setting [9]) it was 19 mg/kg. The compound also yielded a half-maximal inhibitory concentration (IC50) in assay [1] of 330 nM.

Turning to `CC(=O)N(O)C(C)c1ccc(OCc2ccccc2)cc1` (stereo in doubt; 5) [listing 1 of 2 here], the ED50 was found to be 28 µM/kg in [4] and 8 mg/kg in assay [5].

As to `CC(=O)N(O)C(C)c1ccc(OCc2ccncc2)cc1` (stereo not given), the ED50 in assay [4] (setting [9]) was determined as 32 µmol/kg; in [5] (setting [9]) it was 9 mg/kg. Also, in [1], the 50% inhibitory concentration (IC50) amounted to 2600 nM. The same compound gave a Concentration with Rattus norvegicus of 152 µM.

For the compound `CC(=O)N(O)C(C)c1ccc(Oc2ccccc2)cc1` (stereo not given), the ED50 in assay [4] (setting [9]) came out at 47 µmol/kg; in assay [5] (setting [9]) it was 12 mg/kg. In assay [1], 370 nM corresponded to half-maximal inhibition (IC50). The compound further registered a Concentration in the assay on Rattus norvegicus of 52 µM.

For the compound `CCCCOc1ccc(C(CC)N(O)C(C)=O)cc1` (stereo not given), the ED50 was determined as 188 µmol/kg in [4] (setting [9]) and 50 mg/kg in [5] (setting [9]). In addition, half-maximal inhibition in [1] (IC50) was put at 740 nM.

In assay [1], `CC(=O)N(O)C(C)c1ccc(OC2c3ccccc3-c3ccccc32)cc1` (stereo not given) registered a concentration for half-maximal inhibition (IC50) of 4900 nM. In addition, the Inhibition in [6] is recorded as less than 40%.

On to `CCCCOc1ccc(C(C)(C)N(O)C(C)=O)cc1`, for which the IC50 in assay [1] worked out at 650 nM. In assay [2], this compound yielded an inhibition in vivo at 200 µmol/kg of less than 40%.

As to `CCCCOc1ccc(CCCN(O)C(C)=O)cc1`, the IC50 in [1] worked out at 320 nM. In other words, the sub-micromolar range.

`CC(=O)N(O)C(C)c1ccc(OC(C)c2ccccc2)cc1` (stereo not given): the ED50 in assay [4] (setting [9]) came out at 92 µmol/kg; in assay [5] (setting [9]), 28 mg/kg. In assay [1], this compound displayed an IC50 of 500 nM. Moreover, the Concentration with Rattus norvegicus is 106 µM.

In the case of `CC(c1ccc(OCc2ccccc2)cc1)N(O)C=O` (stereo not given), the inhibition in vivo at 200 µmol/kg in [7] was less than 40%. The IC50 in assay [1] came out at 940 nM. The same compound had a Concentration with Rattus norvegicus of 2.3 µM.

Compound `CCCCOc1ccc(CC(C)N(O)C(C)=O)cc1` (stereo not given) had an IC50 in [1] of 540 nM. The compound further came in with an Inhibition in assay [8] of 74%.

For `CCCCOc1cccc(C(C)N(O)C(C)=O)c1` (stereo not given), in [1], the IC50 was 390 nM.

In turn, `CCCCOc1ccc(C(CCCC)N(O)C(C)=O)cc1` (stereo not given) had an IC50 in [1] of 570 nM. In addition, the inhibition in vivo at 200 µmol/kg in [2] was less than 40%.

With `CC(=O)N(O)C(C)c1ccc(OCc2c(C)cc(C)cc2C)cc1` (stereo not given), in assay [1], the IC50 is 620 nM. The compound further displayed an Inhibition in [6] of less than 40%.

In turn, `CC(c1ccc(OCc2ccccc2)cc1)N(O)C(=O)c1ccccc1` (stereo not given) displayed a half-maximal inhibitory concentration (IC50) in [1] of 690 nM. The same compound yielded a Concentration with Rattus norvegicus of less than 2 µM. In addition, the inhibition in vivo at 200 µmol/kg in [2] is less than 40%.

Consider `CCCCOc1ccc(C(C)N(O)C(C)=O)cc1` (stereo not given), for which the ED50 in [4] (setting [9]) worked out at 68 µmol/kg; in assay [5] (setting [9]) it was 17 mg/kg. Moreover, half-maximal inhibition in assay [1] (IC50) was put at 790 nM. Besides, in the assay on Rattus norvegicus, the Concentration is 65.7 µM.

Compound `CCCCOc1ccc(CCN(O)C(C)=O)cc1` had an IC50 in assay [1] of 380 nM. This compound also showed an inhibition in vivo at 200 µmol/kg in assay [2] of less than 40%.

In the case of `CC(=O)N(O)C(C)c1ccc(C(C)Oc2ccccc2)cc1` (stereo not given), inhibition in assay [1] was half-maximal at 460 nM (IC50). Also, the Inhibition in [6] is 47%.

For the compound `CC(=O)N(O)C(C)c1ccc(OCc2ccc3ccccc3n2)cc1` (stereo not given), the ED50 in assay [4] (setting [9]) worked out at 51 µmol/kg; in assay [5] (setting [9]), 17 mg/kg. This compound also yielded an IC50 in assay [1] of 400 nM.

Turning to `CC(=O)N(O)Cc1ccc(OCc2ccccc2)cc1`, the concentration for half-maximal inhibition (IC50) in [1] worked out at 460 nM. Besides, in the assay with Rattus norvegicus, the Concentration worked out at 2.1 µM.

In the case of `CCCCOc1ccc(CCC(C)N(O)C(C)=O)cc1` (stereo not given), the ED50 amounted to 120 µmol/kg in assay [4] (setting [9]) and 35 mg/kg in assay [5] (setting [9]). Besides, half-maximal inhibition in assay [1] (IC50) required 360 nM.

Compound `CC(C)C(=O)N(O)C(C)c1ccc(OCc2ccccc2)cc1` (stereo not given) displayed an IC50 in [1] of 470 nM. In [2], this compound came in with an inhibition in vivo at 200 µmol/kg of less than 40%.

In turn, `CC(=O)N(O)C(C)c1ccc(/C=C/c2ccccc2)cc1` (stereo not given) yielded an IC50 in [1] of 290 nM.

On to `CCCCOc1ccc(C(C(C)C)N(O)C(C)=O)cc1` (stereo not given), for which the midpoint of inhibition in assay [1], the IC50, lay at 880 nM. In the assay with Rattus norvegicus, this compound showed a Concentration of less than 2 µM.

The compound `CC(=O)N(O)C(C)c1ccc(OCc2ccccc2)cc1` (stereo in doubt; 5) [listing 2 of 2 here] registered a Concentration in the assay on Rattus norvegicus of 70 µM.

The compound `CCCCOc1ccc(C(C)N(O)C=O)cc1` (stereo not given) returned an IC50 in assay [1] of 1900 nM. The compound also displayed an inhibition in vivo at 200 µmol/kg in assay [2] of less than 40%.

Consider `CCCCOc1ccc(OCCN(O)C(C)=O)cc1`, for which the ED50 worked out at 84 µmol/kg in [4] (setting [9]) and 22 mg/kg in assay [5] (setting [9]). Also, the IC50 in assay [1] was determined as 750 nM.

As to `CC(=O)N(O)C(C)c1ccc(OCc2ccccc2)cc1` (stereo in doubt; 7), in [1], the IC50 was found to be 370 nM.

For the compound `CC(=O)N(O)C(C)c1ccc(OC(c2ccccc2)C(C)C)cc1` (stereo not given), it took 610 nM to reach half-maximal inhibition in assay [1] (IC50). This compound had a Concentration in the assay on Rattus norvegicus of 10.7 µM. The compound further had an Inhibition in assay [6] of less than 40%.

For `CCCCOc1ccc(CN(O)C(C)=O)cc1`, 1100 nM corresponded to half-maximal inhibition in assay [1] (IC50).

Source of the values: ChEMBL document CHEMBL1123979, “Structure-activity analysis of a class of orally active hydroxamic acid inhibitors of leukotriene biosynthesis” (J Med Chem, 1988).
